From ChEMBL document CHEMBL5506034, “Development of Inhibitors, Probes, and PROTAC Provides a Complete Toolbox to Study PARK7 in the Living Cell” (J Med Chem, 2024)
The source made the active and inactive calls. No cut-off for these calls is given here.

Columns and labels:
[1] = Drug penetration in human A549 cells at 5 uM incubated for 1 hrs by DAPI staining based confocal microscopic analysis; format: ADME, cell-based; conditions: a549, 1 h
Method in brief: (§1)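 A549 cells incubated with probes at 5 μM final over a time course (1–24 h). For microscopy, cells on coverslips were fixed in 3.7% formaldehyde/PBS for 20 min, mounted with DAPI and imaged by confocal (63× oil). In parallel, cells were lysed for SDS-PAGE fluorescence scan and PARK7 immunoblot.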

[2] = molecular target: T1, Parkinson disease protein 7 (Homo sapiens) (UniProt Q99497); assay: Binding affinity to recombinant human PARK7 incubated for 1 hrs by coomassie staining based SDS-PAGE fluorescence scanning analysis; conditions: dose 0.1-10 µM
T1 sequence (whole entry): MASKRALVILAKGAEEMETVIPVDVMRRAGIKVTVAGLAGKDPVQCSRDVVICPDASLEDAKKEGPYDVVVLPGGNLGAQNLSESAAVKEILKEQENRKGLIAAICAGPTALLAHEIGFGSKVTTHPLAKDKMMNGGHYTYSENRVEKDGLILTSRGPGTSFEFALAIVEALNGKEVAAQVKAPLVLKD

[3] = molecular target: T1, Parkinson disease protein 7 (Homo sapiens); assay: Binding affinity to recombinant human PARK7 at 2 uM incubated for 1 hrs by coomassie staining based SDS-PAGE fluorescence scanning analysis relative to control
[4] = molecular target: T1, Parkinson disease protein 7 (Homo sapiens); assay: Binding affinity to PARK7 in HEK293T cells upto 10 uM incubated for 4 hrs by SDS-PAGE based fluorescence scanning immunoblotting analysis; format: cell-based
Method in brief: (§2)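 HEK293T or A549 cells given the Bodipy probe at 0–10 μM for 4 h, then lysed. Lysates run on 12% Bis-Tris SDS-PAGE and fluorescence-scanned. Immunoblot for PARK7 with β-actin as loading control.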

[5] = molecular target: T1, Parkinson disease protein 7 (Homo sapiens); assay: Binding affinity to PARK7 in human A549 cells upto 10 uM incubated for 4 hrs by SDS-PAGE based fluorescence scanning immunoblotting analysis; format: cell-based; method in brief: as §2
A549 [6] = assay: Cellular protein labelling in human A549 cells transfected with PARK7 siRNA assessed as PARK7 specific band formation at 5 uM incubated for 4 hrs by SDS-PAGE based fluorescence scanning immunoblotting analysis; format: functional, cell-based
Method in brief: (§3)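 HEK293T or A549 cells reverse-transfected with pooled PARK7 siRNA (Dharmafect 1), grown 48 h, then given probe at 5 μM final for 4 h. Lysates analysed by SDS-PAGE fluorescence scan and PARK7 immunoblot against control-transfected cells.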

A549 [7] = assay: Cellular protein labelling in human A549 cells transfected with PARK7 siRNA assessed as unspecific 55-75 kDa band formation at 5 uM incubated for 4 hrs by SDS-PAGE based fluorescence scanning immunoblotting analysis; format: functional, cell-based; method in brief: as §3
HEK-293T [8] = assay: Cellular protein labelling in HEK293T cells transfected with PARK7 siRNA assessed as unspecific 55-75 kDa band formation at 5 uM incubated for 4 hrs by SDS-PAGE based fluorescence scanning immunoblotting analysis; format: functional, cell-based; conditions: Homo sapiens; method in brief: as §3
HEK-293T [9] = assay: Cellular protein labelling in HEK293T cells transfected with PARK7 siRNA assessed as PARK7 specific band formation at 5 uM incubated for 4 hrs by SDS-PAGE based fluorescence scanning immunoblotting analysis; format: functional, cell-based; conditions: Homo sapiens; method in brief: as §3
[10] = molecular target: T1, Parkinson disease protein 7 (Homo sapiens); assay: Binding affinity to PARK7 in A549 cells assessed as band shift at 5 uM incubated for 24 hrs by SDS-PAGE based fluorescence scanning immunoblotting analysis
[11] = molecular target: T1, Parkinson disease protein 7 (Homo sapiens); assay: Binding affinity to PARK7 in human A549 cells assessed as band shift at 5 uM incubated for 4 hrs by SDS-PAGE based fluorescence scanning immunoblotting analysis relative to control; format: cell-based; method in brief: as §1
[12] = molecular target: T1, Parkinson disease protein 7 (Homo sapiens); assay: Binding affinity to PARK7 in human A549 cells assessed as band shift at 5 uM incubated for 24 hrs by SDS-PAGE based fluorescence scanning immunoblotting analysis; format: cell-based
Method in brief: (§4)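 Probes applied to intact HEK293T or A549 cells at 5 μM final for 24 h, then lysed. Read-out by SDS-PAGE fluorescence scan and immunoblot against PARK7, looking at the ~25 kDa labelled band, PARK7 band shift and extra bands.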

A549 [13] = assay: Cellular protein labelling in human A549 cells assessed as unspecific 55-75 kDa band formation at 5 uM by SDS-PAGE based fluorescence scanning immunoblotting analysis; format: functional, cell-based; method in brief: as §4
A549 (Homo sapiens) = assay: Cellular protein labelling in A549 cells assessed as unspecific 55-75 kDa band formation at 5 uM by SDS-PAGE based fluorescence scanning immunoblotting analysis

Drug uptake [1]: Active | Activity [2]: Dose-Dependent Effect | Activity [3]: 100% | Activity [4]: Active | Activity [5]: Active | Activity [10]: Active | Activity [11]: 100% | Activity [12]: Active
SMILES: CC1=CC(C)=[N+]2C1=C(CCCCc1cn(-c3ccc(F)c(C(=O)N4CCc5nc(NC(=O)[C@@H]6CCN(C#N)C6)sc5C4)c3)nn1)c1c(C)cc(C)n1[B-]2(F)F
Activity (A549 [6]): inactive | Activity (A549 [7]): Active | Activity (HEK-293T [8]): Active | Activity (HEK-293T [9]): inactive | Activity (A549 [13]): Active | Activity (A549 (Homo sapiens)): Active
